# TRAIL sens C8: sensitizes caspase-8 expressing cells to TRAIL. NB7+C8 cells + TRAIL, ATPlite viability luminescence. 360,000 tested, 1% active. inhibition (viability loss, TRAIL sensitization), % at 10 µM;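 active means compounds causing at least 50% loss of cell viability in the single-dose screen, relative to plate controls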
# FLuc act counter: affects firefly luciferase, flagging false hits in luciferase stimulation screens; P08659; ATPlite luciferase biochemical, luminescence, 10 min; 0 = ATP-free wells, 1 = DMSO control; activation factor at 10 µM; 200,000 tested, under 10 active; AID 1027;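 active means luciferase activation factor, scaled between plate controls, of at least 2 with compound at 10 µM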
# Target sequence (P08659 whole entry, looked up): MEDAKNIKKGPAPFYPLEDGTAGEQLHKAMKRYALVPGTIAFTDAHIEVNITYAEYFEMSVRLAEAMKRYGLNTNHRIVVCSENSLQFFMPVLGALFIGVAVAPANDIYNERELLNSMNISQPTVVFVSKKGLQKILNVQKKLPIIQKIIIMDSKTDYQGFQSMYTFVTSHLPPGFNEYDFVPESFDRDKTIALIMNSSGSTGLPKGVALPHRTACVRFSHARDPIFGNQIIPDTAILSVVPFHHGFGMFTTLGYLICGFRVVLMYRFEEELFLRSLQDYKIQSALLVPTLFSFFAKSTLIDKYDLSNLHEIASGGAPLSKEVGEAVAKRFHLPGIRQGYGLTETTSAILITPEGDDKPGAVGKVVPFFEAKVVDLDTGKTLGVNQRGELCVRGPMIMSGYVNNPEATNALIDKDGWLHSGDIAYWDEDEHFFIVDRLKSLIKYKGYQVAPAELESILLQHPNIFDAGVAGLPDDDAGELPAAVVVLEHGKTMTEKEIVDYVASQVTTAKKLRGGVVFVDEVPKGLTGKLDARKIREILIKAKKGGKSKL
#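 Material: luciferase plus luciferin reagent, cell-free. Medium: PBS buffer for ATP. Also added: ATP substrate, dispensed from a 10.24 µM working solution in PBS. Doses: test compounds dosed from 2 mM stocks in 100% DMSO. Incubation: 10 min post-reagent at room temperature. Technique: light output (luminescence). Read-out basis: luminescence gain marking luciferase activators.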
# FLuc inh counter: Photinus pyralis luciferase inhibition counter-screen; 200,000 tested, 1.5% active; ATPLite firefly luciferase biochemical luminescence, 10 min; P08659; inhibition, % at 10 µM;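 active means inhibition above about 50% when tested at 10 µM, limit read from the data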
# PPC-1+TRAIL kill: PPC-1 cancer cell killing with TRAIL present; cell killing (% activity), % at 4 µM or 5 µM; PPC-1 cells + TRAIL, ATPLite viability luminescence; 220,000 tested, 0.41% active; AID 1443;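 active means cell killing above 50% in the first pass at 4 µM, then a duplicate retest at 5 µM averaging 50% or more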;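 further: plate controls were cells with TRAIL plus DMSO for no effect and medium-only wells lacking cells for full effect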
# Starred values were filed as active, the others as inactive; . = no result shown. An excerpt weighted towards active compounds, which were near 1.5% of everything screened.
SMILES,TRAIL sens C8,FLuc act counter,FLuc inh counter,PPC-1+TRAIL kill
Cc1[nH]n(-c2ccccc2)c(=O)c1/C=N/NC(=O)c1cccc([N+](=O)[O-])c1,54*,0.5,49,7
CC(=O)N1CCN(c2ccc(NC(=O)c3ccco3)cc2Cl)CC1,0,.,.,.
O=C(Nc1ccccc1Cl)c1cc2ccccc2o/c1=N\O,7,.,.,.
Cc1csc(SC(C)C(=O)Nc2ccccc2C)n1 (stereo unspecified),11,.,.,.
Nc1ccc(Cn2ccc3c4c(N)nc(N)nc4ccc32)cc1,74*,.,.,.
O=C(Nc1cccc(F)c1)c1c(F)c(F)c(F)c(F)c1F,-1,1,-2,29
COc1ccc(C(=O)NN(C)c2nc(-c3ccccc3)nnc2C(F)(F)F)cc1,20,1,0,9
Cc1ccc(S(=O)(=O)NCC(C)n2nc(C)nc2C)cc1 (stereo unspecified),-16,.,.,.
COc1ccc(CN(C(=O)c2cc(=O)c3cc(C)cc(C)c3o2)C2CCS(=O)(=O)C2)cc1 (stereo unspecified),24,.,.,17
O=C1/C(=C/c2cccnc2)CC/C1=C\c1cccnc1,17,0.7,33,-6
O=C(Nc1ccccn1)c1csc2c1CCCC2,18,0.6,44,25
O=C(NCc1ccccc1)c1nc(S(=O)(=O)Cc2ccccc2)ncc1Cl,32,.,.,.
O=C(N/N=C/c1cn(-c2ccccc2)nc1-c1cc2ccccc2o1)c1cccnc1,55*,0.8,19,34
O=C(c1ccc(Cl)nc1)c1cccs1,.,.,.,3
COc1ccc(C(=O)O/N=C(\N)c2ccccc2)cc1,85*,.,.,.
COc1cccc(C(C)NC(=O)C2CCCO2)c1 (stereo unspecified),-11,.,.,.
Cc1cc(C(=O)CSc2nnc3ccccn23)c(C)n1-c1ccccc1,53*,0.3,75*,33
COc1cccc(N2CCN(c3ncnc4c3cnn4-c3ccc(C)cc3C)CC2)c1,93*,1,-4,21
O=C(N/N=C\c1ccccn1)c1cccc(C(=O)N/N=C\c2ccccn2)n1,4,.,.,.
COC(=O)[C@@]1(Cc2ccc(F)cc2)[C@H]2c3cc(C(=O)N4CCCC4)n(Cc4ccc(C)o4)c3C[C@H]2CN1C(=O)c1ccccc1,16,.,.,.
CCN(CC)CCOc1c(Br)ccc2c1sc1nc3n(c(=O)c12)CCC3,-7,1.1,-8,1
Cc1ccc(NC(=O)c2sc3ccccc3c2Cl)nc1,70*,0.2,80*,40
O=C(Nc1ccc(F)cc1)c1csc(Cc2ccccc2)n1,8,0.5,53*,13
COc1ccc(S(=O)(=O)N2CCC(C(=O)N(CC(C)C)C3CCS(=O)(=O)C3)CC2)cc1OC (stereo unspecified),2,.,.,.
Clc1cccc(Cl)c1/C=C/c1nc2ccccc2[nH]1,68*,0.2,82*,47
SMILES,TRAIL sens C8,FLuc act counter,FLuc inh counter,PPC-1+TRAIL kill
CCCCCCCCSC1=CC(=O)C(OC)=C(OC)C1=O,7,.,.,.
O=C(NNc1nc(=O)c2cccnc2s1)c1ccccc1O,53*,0.8,18,24
CN(C)CCN1CCN(C2CN(Cc3ccccc3)S(=O)(=O)C2)CC1 (stereo unspecified),19,.,.,.
Cc1cc(-c2nc3ccccc3s2)ccc1N,72*,.,.,.
Cc1ccc(-c2cc(C(=O)N3CCN(c4ncccn4)CC3)c3ccccc3n2)cc1,67*,0.4,62*,44
Cc1c(C(=O)NC2=NCCS2)oc2ccccc12,25,0.5,51*,22
O=C(OCc1cccc(C(F)(F)F)c1)c1cc(S(=O)(=O)N2CCOCC2)ccc1F,72*,.,.,.
CN(C)S(=O)(=O)c1ccc(-c2cn3ccccc3n2)cc1,60*,0.3,74*,46
O=C(NC(=S)N1CCc2ccccc21)c1ccccc1,51*,0.5,52*,8
Cc1ccc(-c2nnc(-c3cccc4ccccc34)o2)cc1,53*,.,.,.
Cc1[nH]c2ccccc2c1/C=C/c1nc2ccccc2c(=O)[nH]1,5,.,.,12
Cc1c(C(=O)Nc2cccc([N+](=O)[O-])c2)csc1-c1ccccc1,57*,0.8,19,12
COC(=O)Cc1c(C)nc2nc(-c3ccc(Cl)cc3)[nH]n2c1=O,30,0.4,58*,37
O=C(CCCc1ccccc1)NCCc1ccccc1,-14,.,.,.
COc1ccccc1C(=O)Nc1cc(C)c(OCC(=O)N2CCOCC2)c(C)c1,7,.,.,.
CC(C)(C)n1nc2c(c1NC(=O)c1cc(Cl)ccc1[N+](=O)[O-])CS(=O)(=O)C2,-13,.,.,.
O=C(c1ccccc1)c1cc(-c2ccccc2)on1,19,0.2,81*,14
Clc1ccc(-c2nc(-c3cnccn3)no2)cc1,53*,.,.,25
COc1ccc(C2NN=C(c3ccc(C)cc3)S2)cc1 (stereo unspecified),50*,.,.,.
CC[C@]12c3[nH]c4cc(CCC(=O)N(C)C)ccc4c3CCN1C(=O)[C@@H](CC(=O)NCCCn1ccnc1)C[C@@H]2C(=O)N1CCN(C(=O)c2ccco2)CC1,-14,.,.,.
O=C1c2ccccc2NC(c2ccccc2)N1/N=C/c1ccccc1 (stereo unspecified),55*,1,3,36
N/C(CCS(=O)(=O)c1ccc(Cl)cc1)=N\OC(=O)c1ccccc1C(F)(F)F,55*,.,.,31
COc1ccc(-c2cn3c(n2)CCC3)cc1,11,0.8,25,21
CN=c1scc(C)n1/N=C/c1ccc2c(c1)OCO2,61*,0.4,58*,34
O=C(Nc1ccc(NC(=O)c2ccccn2)cc1)C(=O)Nc1ccc2c(c1)OCCO2,-3,1,2,-7
SMILES,TRAIL sens C8,FLuc act counter,FLuc inh counter,PPC-1+TRAIL kill
COc1ccc(-c2cc(-c3ccccc3)c(C#N)c(S(C)=O)n2)cc1 (stereo unspecified),91*,1,-2,40
Clc1ccc(-c2nnc(NC3=NCCCCC3)o2)cc1,47,0.2,78*,48
CC(Sc1nnc(C(C)Oc2ccc(F)cc2)o1)C(=O)NCc1ccc2c(c1)OCO2 (stereo unspecified),4,.,.,.
CCc1ccc2nc(N)sc2c1,24,0.4,56*,26
O=C(O)c1cccc2c1Cc1cc(Cl)ccc1-2,-6,.,.,.
C#CC[N+](C)(C)CCCCCCCCCC,27,1,-3,26
COC(=O)c1c(N)sc(C(=O)NCCc2ccccc2)c1C,75*,.,.,.
CCC(=O)c1cn(/C(=C\C(=O)OC(C)(C)C)CCC(OC)OC)cc1CC,0,.,.,.
Cc1ccnc(NC(=O)COc2ccc3c(c2)CCC3)c1,70*,.,.,.
